From PubChem BioAssay
PP1 counter: counter-screen for PP5 inhibitors: inhibitors of human PP1-alpha; 320,000 tested, 0.9% active; P62136; purified PP1alpha, OMFP fluorescence; inhibition, % at 6.7 µM;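 active = inhibition above the mean inhibition of all tested compounds plus 3 SD, computed separately for each screening campaign, cut at about 15% in these data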
core dimer inh: HCV core protein dimerization inhibition. TR-FRET GST/Flag-core106 dimerization, 1536-well. inhibition, % at 5 µM. 300,000 tested, 0.33% active;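 active = inhibition above the mean of all tested compounds plus 3 SD, set per screening campaign, cut at about 45% in these data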
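Test system: GST/Flag-tagged HCV core106 proteins; Medium: KF-containing HEPES buffer, pH 7.45, DTT, CHAPS, BSA; Times: compound-protein-antibody incubation 4 h at 22.5 °C; Detection: TR-FRET 671 and 617 nm emission; Benchmarks: wells lacking GST-core106 and wells with excess unlabelled core106.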
PP5 inh: inhibitors of human protein phosphatase 5 (PP5); 320,000 tested, 0.18% active; purified PP5c, OMFP substrate fluorescence; inhibition, % at 6.7 µM; P53041;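 active = inhibition above the campaign's mean inhibition across all tested compounds plus 3 SD, cut at about 9.5% in these data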
Target sequence (P53041 whole entry, looked up): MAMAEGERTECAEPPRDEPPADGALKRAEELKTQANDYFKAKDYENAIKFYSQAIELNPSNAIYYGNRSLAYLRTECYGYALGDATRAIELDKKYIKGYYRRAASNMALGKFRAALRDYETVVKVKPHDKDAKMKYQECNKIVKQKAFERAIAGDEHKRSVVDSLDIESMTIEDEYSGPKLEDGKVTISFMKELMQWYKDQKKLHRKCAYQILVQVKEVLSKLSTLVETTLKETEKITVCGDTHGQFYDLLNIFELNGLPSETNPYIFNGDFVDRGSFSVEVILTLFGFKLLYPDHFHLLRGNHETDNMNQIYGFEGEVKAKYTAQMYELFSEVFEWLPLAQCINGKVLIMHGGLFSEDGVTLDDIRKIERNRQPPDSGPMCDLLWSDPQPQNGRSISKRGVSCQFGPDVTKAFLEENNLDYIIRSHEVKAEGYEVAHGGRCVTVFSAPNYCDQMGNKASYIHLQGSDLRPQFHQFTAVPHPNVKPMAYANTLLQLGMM
Myeloid diff 2: promotes myeloid progenitor differentiation; ER-HoxA9 myeloid progenitors, lysozyme-GFP differentiation, flow cytometry; calls only at 10 µM; 360,000 tested, 1% active; AID 624256;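 active = normalized GFP-positive differentiation at or above the plate's own cutoff, the solvent-only control mean plus 3 SD; inconclusive = no clear call, values can overlap the other calls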;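 also: cells exposed to compound for four days before flow analysis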
Fh CTSL1 inh: counter-screen for PFM18AAP inhibitors: inhibitors of F. hepatica cathepsin L1; recombinant F. hepatica cathepsin L1, Z-Leu-Arg-MCA fluorescence; inhibition, % at 5.96 µM; 300,000 tested, 0.49% active;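 active = inhibition above the mean of all tested compounds plus 3 SD, set per screening campaign, cut at about 17% in these data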
NadD block: inhibitors of Staphylococcus aureus NadD; purified NadD enzyme, colorimetric absorbance read-out; inhibition, % at 20 µM; 360,000 tested, 0.78% active; in the data active = inhibition above about 26%
NadD conf: NadD (S. aureus) inhibition, single concentration confirmation. shares compounds with NadD block. purified S. aureus NadD, colorimetric enzyme assay. 2,000 tested, 13% active. inhibition, % at 20 µM; in the data active = inhibition mostly above about 42%, no sharp cut-off; inactive = mostly below about 42%
Hits are given with their value; i = inactive; ? = inconclusive; nt = no result shown; + = active, no number. Shown are actives, neighbours in structure and some others; about 3.1% of the full set was active somewhere.

SMILES	PP1 counter	core dimer inh	PP5 inh	Myeloid diff 2	Fh CTSL1 inh	NadD block	NadD conf
O=C1NC[C@H](Cc2ccccc2)N(C[C@@H]2CCCN2C[C@H](Cc2ccc(O)cc2)N2C[C@H](Cc3ccccc3)N(CCc3ccccc3)C(=O)C2=O)C1=O	nt	nt	nt	i	nt	30	i
OCC1OC(n2cnc3c(/C=C(\O)c4ccccc4)ncnc32)C(O)C1O (stereo not drawn)	nt	nt	nt	?	nt	i	nt
Cc1ccc[n+](Cc2ccc([N+](=O)[O-])cc2)c1	i	i	i	i	i	i	nt
CCC1Cc2[nH]c(=S)[nH]c(=O)c2C(c2ccc(Cl)cc2)O1 (stereo not drawn)	nt	nt	nt	i	nt	i	nt
COc1ccc(C(=O)CCS(=O)(=O)c2ccc(F)cc2)cc1OC	i	i	i	i	i	i	nt
CC1=C(C(=O)Nc2ccccc2)C(c2ccc(C)o2)n2c(s/c(=C\c3ccco3)c2=O)=N1 (stereo not drawn)	nt	nt	nt	+	nt	34	i
Nc1nc(COc2ccccc2C=O)nc(Nc2ccccc2)n1	i	i	i	i	i	29	36
Cc1cc(NC(=O)CC2Oc3ccccc3NC2=O)ccc1Br (stereo not drawn)	i	i	i	i	i	i	nt
Cc1ccc(C(C)(C)C)cc1S(=O)(=O)N1CCC(C(=O)N2CCN(c3ccc(O)cc3)CC2)CC1	i	nt	i	i	nt	67	i
N#Cc1c(SCc2c(Cl)cccc2Cl)nc(N)[nH]c1=S	i	nt	i	i	nt	30	47
CCOc1ccc(CCN2C(=S)N([C@@H](CC(C)C)CN3CCCC3CN3C(=S)NC[C@@H]3Cc3ccc(O)cc3)C[C@@H]2Cc2ccccc2)cc1 (stereo partly drawn)	nt	nt	nt	i	nt	34	i
COc1cc(NS(=O)(=O)c2ccc(N/C=C(\C#N)c3nc4cc(Cl)ccc4o3)cc2)nc(OC)n1	i	i	i	nt	i	39	i
O=C1c2ccccc2C(=O)N1c1ccc(S(=O)(=O)N2CCCCC2)cc1	i	i	i	i	i	i	nt
C[C@@H](NC(=O)[C@@H]1Cc2ccccc2CN1)C(=O)Nc1ccc2c(c1)OCCO2	i	i	i	i	i	i	nt
O=C1NC(c2ccc(Br)cc2)Oc2ccccc21 (stereo not drawn)	i	i	i	i	i	i	nt
O=C(Nc1ccc(S(=O)(=O)Nc2nccs2)cc1)c1cc(-c2ccccc2Cl)nc2ccccc12	i	i	i	i	i	67	65
COc1ccc(CCNCc2cc3ccc(C)cc3[nH]c2=O)cc1OC	i	i	i	i	i	i	nt
O=C(CSc1ncnc2scc(-c3ccccc3)c12)N1CCN(Cc2ccc3c(c2)OCO3)CC1	i	i	i	i	i	38	i
Cc1ccc(S(=O)(=O)c2nnn3c2nc(N2CCN(c4ccccn4)CC2)c2ccccc23)cc1C	i	i	i	i	i	40	i
N#Cc1c(NC2CCCCC2)nc(-c2ccco2)c2c1CCCC2	i	i	i	i	i	38	i
C[n+]1ccc2[nH]c3ccccc3c2c1	nt	nt	nt	i	nt	i	nt
O=C1NC[C@H](Cc2ccccc2)N(C[C@H]2CCCN2C[C@H](Cc2ccccc2)N2C[C@H](Cc3ccccc3)N(CC3CCCCCC3)C(=O)C2=O)C1=O	nt	nt	nt	i	nt	i	nt
CCOC(=O)C1=C(CSc2nc(-c3ccccc3)ccc2C#N)OC(N)=C(C#N)C1c1cccnc1 (stereo not drawn)	i	i	i	+	i	40	i
CCOC(=O)C1=C(COC(=O)/C=C/c2cccc(OC)c2OC)NC(=O)NC1C (stereo not drawn)	i	i	i	i	i	i	nt
C#CCOCCOCCOCCNc1nc(N2CCN(C(=O)CCCCCCCCCCNC(=O)[C@H](CCCCN)n3cc(CCO)nn3)CC2)nc(N2CCN(C(=O)CCCCCCCCCCNC(=O)[C@H](CCCCN)n3cc(CCCC(=O)O)nn3)CC2)n1	i	i	i	i	i	i	nt
SMILES	PP1 counter	core dimer inh	PP5 inh	Myeloid diff 2	Fh CTSL1 inh	NadD block	NadD conf
c1ccc(-n2ncc3c(NCc4ccco4)ncnc32)cc1	i	i	i	i	i	i	nt
CC(C)NC(=O)N(C)C[C@H]1OCc2cnnn2CCCC(=O)N([C@H](C)CO)C[C@H]1C	nt	nt	nt	i	nt	i	nt
O=C(CCCN1C(=O)C(c2ccccc2)Oc2cccnc21)Nc1cccc(F)c1 (stereo not drawn)	i	i	i	i	i	i	nt
O=C(CN1CCCC1)N/N=C/c1ccc(-c2cccc(Cl)c2)o1	i	i	i	i	i	i	nt
O=C(CSc1nnc(Cc2ccccc2)n1-c1cccc(Cl)c1)N1CCOCC1	i	i	i	i	i	i	nt
CC(C)C[C@H]1CNC(=S)N1C[C@H]1CCCN1C[C@H](Cc1ccc(O)cc1)N1C[C@H](Cc2ccc(O)cc2)N(CC2CCCCCC2)C1=S	nt	nt	nt	i	nt	44	i
CCOc1ccc2nc(Cl)c(C3CC(c4ccco4)=NN3S(=O)(=O)c3ccccc3)cc2c1 (stereo not drawn)	i	i	i	i	i	36	i
Cc1csc(NC(=O)CSc2nnc(NC(=O)COc3ccc(Cl)cc3)s2)n1	i	i	i	i	i	35	i
CCOc1ccc(C=NNc2ccc(S(=O)(=O)Nc3ccccc3C(=O)O)cc2[N+](=O)[O-])cc1	nt	nt	nt	i	nt	34	76
Cc1ccc(Cc2cnc(NC(=O)/C(C#N)=C/c3ccc(-c4ccc([N+](=O)[O-])cc4)o3)s2)cc1	i	i	i	i	i	48	i
COc1ccccc1/C=C/C(=O)N1CCc2cc(OC)c(OC)cc2C1C (stereo not drawn)	i	i	i	i	i	i	nt
CCOC(=O)CC1=C(C(=O)OCC)C(c2cccnc2)C(C#N)=C(N)O1 (stereo not drawn)	i	i	i	i	i	i	nt
COc1ccccc1Nc1ccc2c(O)cc(S(=O)(=O)O)cc2c1	nt	nt	nt	i	nt	i	nt
O=S(=O)(Nc1nccs1)c1ccc(Nc2nnc(-c3ccccc3)c3ccccc23)cc1	17	i	i	i	i	64	62
COc1ccc(NC(=O)c2c(Nc3ccccc3)sc(C(=O)c3ccc(F)cc3)c2N)cc1	i	i	i	i	i	33	i
O=C1/C(=C\c2ccccc2)SC(=S)N1CCC(=O)N1CCCCC1CCO (stereo not drawn)	i	i	i	?	i	i	nt
COc1ccc(CN(C)S(=O)(=O)c2nnc(NC(=O)c3cccc(OC)c3)s2)cc1	i	i	i	i	i	i	nt
COc1ccc(C(=O)c2sc(Nc3ccccc3)c(C(=O)Nc3ccc(OC)c(OC)c3)c2N)cc1	i	i	i	i	i	i	nt
CCCCN(C=O)c1c(CC)nc2c(OCCOc3ccc(F)cc3)cccn12	nt	nt	nt	i	nt	i	nt
COc1ccc(/C=C2\SC(=S)N(c3cccnc3)C2=O)cc1	i	i	i	i	i	i	nt
Cc1ccc(NC(=O)c2ncn(CCCNCc3ccccn3)n2)cc1C	nt	nt	nt	i	nt	i	nt
COc1cc2c(cc1OC)C1(Nc3c-2c(Cc2ccccc2)nn3-c2ccccc2)C(=O)Nc2ccccc21 (stereo not drawn)	i	58	i	i	i	45	i
COc1ccc(-c2cc(=O)oc3cc(OC(C)C(=O)NCCCn4ccnc4)ccc23)cc1 (stereo not drawn)	i	i	i	i	i	i	nt
